Screens: PubChem, several laboratories
In the library only some 2.4% were active in any assay of this set; here they are far more common.
TbMetRS inhib = T. brucei MetRS inhibitors, primary screen, biochemical, luminescence | AID 624268, 2012 | inhibition, % at 11.9 µM | actives 0.4% (n = 360,000) | purified T. brucei MetRS, ATP depletion, Kinase-Glo luminescence;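 active = inhibition above a per-plate cutoff of the control wells' mean inhibition plus 3 SD, cut at about 5.5% in these data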
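Test system: purified T. brucei MetRS enzyme. Also added: ATP, methionine and E. coli bulk tRNA substrates. Compound: 11.9 µM single point. Schedule: 15 min enzyme-compound preincubation, 2 h reaction, 10 min detection, 25 °C. Signal: luciferase luminescence of residual ATP, Kinase-Glo. Evaluation: percent inhibition versus plate control medians. Controls: DMSO wells, low control.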
MC4R antag cAMP = MC4R antagonists of cAMP signaling, primary screen, cell-based, TR-FRET, antagonist arm of biased-ligand search; MC4R-expressing cells, MTII-stimulated cAMP, LANCE TR-FRET; inhibition, % at 6.5 µM; Melanocortin receptor 4 (Homo sapiens), P32245; AID 540295, 2011; actives 0.48% (n = 360,000);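 active = inhibition above its plate's cutoff, the mean of tested wells on that plate plus 3 SD, cut at about 29% in these data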
Target sequence (P32245 whole entry, looked up): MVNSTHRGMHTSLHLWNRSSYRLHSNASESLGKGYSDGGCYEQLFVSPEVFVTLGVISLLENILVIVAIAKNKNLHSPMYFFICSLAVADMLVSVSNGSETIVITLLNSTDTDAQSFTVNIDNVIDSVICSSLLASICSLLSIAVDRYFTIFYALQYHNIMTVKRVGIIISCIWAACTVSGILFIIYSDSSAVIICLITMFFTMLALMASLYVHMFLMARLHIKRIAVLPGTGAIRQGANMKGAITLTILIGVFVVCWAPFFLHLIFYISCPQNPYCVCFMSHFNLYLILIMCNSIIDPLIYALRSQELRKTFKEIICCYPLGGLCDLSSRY
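Material: U2OS-MC4R stable cell line | Reagent: Melanotan II challenge after compound preincubation | Doses: One concentration, 6.5 µM nominal | Incubation: 30-min compound preincubation, 1-h Melanotan II challenge, 1-h detection, room temperature | Signal: TR-FRET cAMP assay | Replicates: One well per compound, no replicates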
aDG glyco up = activators of alpha-DG glycosylation, primary screen, uHTS, Pro5-aDG cells, AlphaScreen; actives 0.22% (n = 360,000); AID 624168, 2012; activation, % at 10 µM; alpha-DG glycosylation AlphaScreen (IIH6); 0% Pro5, 100% B10-LARGE cell signal;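 active = activation of at least 8% versus controls, or a plate z-score of at least 8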;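 also: Pro5 are CHO cells carrying HIG-tagged alpha-DG that lacks glycosylation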
H9c2 TAG inh = inhibitors of triacylglycerol accumulation, primary screen, cell-based, uHTS, fluorescence, H9c2. inhibition, % at 12.5 µM. H9c2 cells, Nile Red lipid (TAG) fluorescence; cells loaded with 200 µM oleic acid. actives 0.66% (n = 230,000);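 active = pattern-corrected inhibition of lipid staining of at least 50% with the nuclear-stain viability signal not falling by more than 50%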
MC4R ag barr = MC4R agonists recruiting beta-arrestin, primary screen, cell-based, luminescence, agonist arm of biased-ligand search | AID 540308, 2011 | activation, % at 8.9 µM | actives 0.98% (n = 360,000) | U2OS MC4R beta-arrestin complementation; percent of melanotan II response, DMSO zero | Melanocortin receptor 4 (Homo sapiens), P32245;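 active = activation above a per-plate cutoff, the mean activation of sample wells on that plate plus 3 SD, cut at about 8% in these data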
NTR1 ag = agonists of human NTR1, primary screen, imaging, U2OS cells, beta-arrestin-GFP, high content; activation, % at 20 µM; actives 0.17% (n = 330,000); NTR1-U2OS beta-arrestin-GFP spot imaging, agonist mode;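 active = activation at or above 40% of the spot to cytoplasm intensity ratio, with at least 20 cells analyzed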
Target sequence (P30989 whole entry, looked up): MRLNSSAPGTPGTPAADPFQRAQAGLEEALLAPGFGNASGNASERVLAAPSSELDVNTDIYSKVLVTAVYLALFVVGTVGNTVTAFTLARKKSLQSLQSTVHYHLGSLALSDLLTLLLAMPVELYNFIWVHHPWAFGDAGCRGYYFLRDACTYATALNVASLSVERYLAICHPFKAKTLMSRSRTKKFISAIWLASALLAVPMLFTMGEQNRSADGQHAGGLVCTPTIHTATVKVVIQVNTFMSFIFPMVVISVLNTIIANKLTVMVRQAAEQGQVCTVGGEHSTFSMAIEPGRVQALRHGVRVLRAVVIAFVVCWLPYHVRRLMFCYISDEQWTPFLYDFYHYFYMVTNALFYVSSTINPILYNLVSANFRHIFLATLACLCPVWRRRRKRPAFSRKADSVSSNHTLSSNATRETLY
TAG conf = triacylglycerol accumulation inhibitors, retest, confirmation, cell-based, single concentration, Nile Red fluorescence, H9c2; shares compounds with H9c2 TAG inh; H9c2 lipid accumulation; cells loaded with 200 µM oleic acid; inhibition, % at 12.5 µM; actives 71% (n = 990); AID 651629, 2012;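 active = mean inhibition across replicates of 40% or more; inactive = mean inhibition below 40%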
Numbers stand for hits; 0 = inactive; - = no result shown.

SMILES | TbMetRS inhib | MC4R antag cAMP | aDG glyco up | H9c2 TAG inh | MC4R ag barr | NTR1 ag | TAG conf
O=C(Nc1ccc(F)cc1)c1cc(Cl)sc1Cl | 0 | 0 | 0 | 52 | 0 | 0 | 0
COc1ccc(OC)c(NC(=O)C2(C)CCN2C(=O)CC2CC2)c1 (configuration not stated) | 0 | 0 | 0 | 0 | 0 | - | -
CCN1CCCC1CNC(=O)C(=O)NC (configuration not stated) | 0 | 0 | 0 | 0 | 0 | 0 | -
Cc1cccc(C)c1NC(=O)C(c1ccccc1)N1CCC(Cc2ccccc2)CC1 (configuration not stated) | 0 | - | 0 | - | - | - | -
COC(=O)c1ccc2nc(-c3ccc(OC)c(OC)c3)c(Cc3cccc(F)c3)n2c1 | 0 | - | 0 | - | - | - | -
COc1cc(OC)c(-c2nn3c(-c4ccco4)nnc3s2)cc1OC | 0 | 0 | 0 | 53.6 | 0 | - | 0
CCOc1ccc(-c2csc(NNC3=NCCCCC3)n2)cc1 | 0 | 0 | 0 | - | 0 | 0 | -
CC(C)C(C)(C#N)NC(=O)CSc1nc2scc(-c3ccco3)c2c(=O)n1-c1ccccc1 (configuration not stated) | 0 | 0 | 0 | 70.4 | 0 | 0 | 44.4
CCOc1cc2c(cc1O)CCC1C2CCC2(C)C(O)CCC12 (configuration not stated) | 0 | 0 | 0 | 73.0 | 0 | - | 57.4
Cc1sc2ncnc(NCC(c3ccccc3)N(C)C)c2c1C (configuration not stated) | 0 | 0 | 0 | - | 0 | 0 | -
CCCCCc1cc(=O)oc2c(C(CCN3CCCC3)c3cc(OC)c(OC)c(OC)c3)c(OC)cc(OC)c12 (configuration not stated) | 0 | 0 | 0 | 94.4 | 0 | 0 | 76.7
Cc1ccc2nc(SCC(=O)Nc3ccc(C(N)=O)cc3)[nH]c2c1 | 0 | 0 | 0 | 0 | 0 | 0 | -
Cc1oc2c(c1C(=O)O)C(=O)c1ccccc1C2=O | 0 | 0 | 0 | 0 | 0 | 0 | -
O=C1N[C@@H](Cc2ccccc2)COC(=O)[C@@H](Cc2ccc(F)cc2)CC/C=C/C[C@@H]1CC(=O)N(CCO)Cc1ccccc1 | 0 | 0 | 0 | 55 | 0 | 0 | 44
CCSc1nnc(NC(=O)c2csc(C)c2)s1 | 0 | 0 | 0 | - | 0 | 0 | -
Cc1cccc(C)c1N1C(=O)c2ccccc2NC(=O)C1C(=O)NCc1ccco1 (configuration not stated) | 0 | - | 0 | - | - | - | -
NCCC(=O)N1c2ccccc2Sc2ccc(Cl)cc21 | 0 | 0 | 0 | 68.4 | 0 | 0 | 0
CCCCn1nnnc1C(c1ccccc1)N1CCN(c2ccc(C(F)(F)F)cc2[N+](=O)[O-])CC1 (configuration not stated) | 0 | - | 0 | - | - | - | -
Fc1cccc(/C=N/Nc2cc(N3CCOCC3)ncn2)c1 | 0 | 0 | 0 | 60.0 | 0 | 0 | 0
Cn1c(SCC(=O)c2ccccc2)nnc1-c1ccncc1 | 0 | 0 | 0 | 0 | 0 | 0 | -
Cc1cc(OCC(=O)OCC(=O)N(Cc2ccccc2)C(C)(C)C)ccc1Cl | 0 | 0 | 0 | 0 | 0 | - | -
C[C@H]1CN([C@@H](C)CO)S(=O)(=O)c2ccc(/C=C/c3ccccc3)cc2O[C@H]1CN(C)C(=O)NC1CCCCC1 | 0 | 0 | 0 | 0 | 0 | - | -
Cc1cc(C)nc(Sc2ncnc(N)c2[N+](=O)[O-])n1 | 0 | 0 | 0 | 61 | 0 | 0 | 0
CCOc1cc(N2CCOCC2)c(OCC)cc1NC(=O)CC12CC3CC(CC(C3)C1)C2 | 0 | 0 | 0 | 74 | 0 | 0 | 47
CCC(C)(C)NC(=O)C(c1cccn1C)N(Cc1ccc(OC)cc1)C(=O)Cn1nnc2ccccc21 (configuration not stated) | 0 | 0 | 0 | 67 | 0 | 0 | 50
SMILES | TbMetRS inhib | MC4R antag cAMP | aDG glyco up | H9c2 TAG inh | MC4R ag barr | NTR1 ag | TAG conf
Cc1noc(C)c1-c1ccc2ncnc(NCC3CCCCN3C)c2c1 (configuration not stated) | 0 | 0 | 0 | 62.0 | 0 | 0 | 51.4
CCN1CCN(c2ncc3c(n2)CC(c2cc(OC)c(OC)c(OC)c2)CC3=O)CC1 (configuration not stated) | 0 | 0 | 0 | 60 | 0 | - | 82
O=[N+]([O-])c1ccc(NC(=S)NCCc2ccccc2)cc1 | 0 | 0 | 0 | - | 0 | 0 | -
CCCSc1ccc2nc(NC(=O)OC)[nH]c2c1 | 0 | 0 | 0 | 58 | 0 | 0 | 60
CN(C)CCCn1c(=O)n(C2CCCCC2)c(=O)c2c3c(sc21)CCCCC3 | 0 | 0 | 0 | 59.0 | 0 | 0 | 72.0
COc1cc(/C=N\Nc2nc3ccccc3[nH]2)cc(OC)c1OC | 0 | 0 | 0 | 0 | 0 | 0 | -
CNC(=S)NN=C(C)c1ccc(OC)cc1O | 0 | 0 | 0 | 72 | 0 | - | 41
COc1cccc(-c2cc3nc(NCc4ccc(C)cc4C)n(C)c(=O)c3s2)c1 | 0 | 0 | 0 | 0 | 0 | - | -
S=C(N/N=C/c1cccs1)NC1CC2CCC1C2 (configuration not stated) | 0 | 0 | 0 | 54 | 0 | 0 | 56
COc1ccc(C(C)(O)c2nc(-c3ccccc3C)cs2)cc1 (configuration not stated) | 0 | 0 | 0 | 0 | 0 | - | -
Oc1ccc(/C=N/NC(=S)NC2CC3CCC2C3)cc1 (configuration not stated) | 0 | 0 | 0 | 0 | 0 | 0 | -
CCOc1ccccc1C1C2=C(COC2=O)Nc2cc3c(cc21)OCO3 (configuration not stated) | 0 | 0 | 0 | 52.7 | 0 | 0 | 52.7
Cc1ccc(NC(=O)/C(=C/C=C/c2ccccc2)NC(=O)c2ccccc2)cc1 | 0 | 0 | 0 | 0 | 0 | 0 | -
O=C(Cc1ccccc1)NC(Nc1cccc2ccccc12)C(Cl)(Cl)Cl (configuration not stated) | 0 | 0 | 0 | 57.7 | 0 | 0 | 0
Cc1cc(SCC(=O)c2cccs2)nc2c(C)cccc12 | 0 | 0 | 0 | - | 0 | 0 | -
CCN(CC)S(=O)(=O)c1cccc(NC(=O)CC2CCCC2)c1 | 0 | 0 | 0 | - | 0 | 0 | -
CN1CCN(C(=O)C[C@@H]2C=C[C@H](NS(=O)(=O)c3cccc(F)c3)[C@@H](CO)O2)CC1 | 0 | - | 0 | - | - | - | -
CCOc1ccc(CCNC(=O)CN2CCN(Cc3ccccc3F)C2=O)cc1OCC | 0 | 0 | 0 | 60 | 0 | 0 | 42
c1ccc2c(c1)NC(c1ccncc1)n1c-2nc2ccccc21 (configuration not stated) | 0 | 0 | 0 | 53 | 0 | 0 | 0
COc1ccc(NC(=O)C2(C)CCN2C2Cc3ccccc3C2)cc1OC (configuration not stated) | 0 | 0 | 0 | 0 | 0 | - | -
O=C1Nc2ccccc2-n2nnnc2C1N1CCc2ccccc2C1 (configuration not stated) | 0 | - | 0 | - | - | - | -
CC(C)c1ccc(CC(=O)N2CCC2(C)C(=O)NS(=O)(=O)c2ccc(Cl)s2)cc1 (configuration not stated) | 0 | 0 | 0 | 0 | 0 | - | -
